Measurements published in ChEMBL document CHEMBL3769367, “Orexin Receptor Antagonists: New Therapeutic Agents for the Treatment of Insomnia” (J Med Chem, 2016).

What was measured:
[1] = target: T1, Orexin receptor type 2 (Homo sapiens) (UniProt O43614)
T1 sequence (whole entry): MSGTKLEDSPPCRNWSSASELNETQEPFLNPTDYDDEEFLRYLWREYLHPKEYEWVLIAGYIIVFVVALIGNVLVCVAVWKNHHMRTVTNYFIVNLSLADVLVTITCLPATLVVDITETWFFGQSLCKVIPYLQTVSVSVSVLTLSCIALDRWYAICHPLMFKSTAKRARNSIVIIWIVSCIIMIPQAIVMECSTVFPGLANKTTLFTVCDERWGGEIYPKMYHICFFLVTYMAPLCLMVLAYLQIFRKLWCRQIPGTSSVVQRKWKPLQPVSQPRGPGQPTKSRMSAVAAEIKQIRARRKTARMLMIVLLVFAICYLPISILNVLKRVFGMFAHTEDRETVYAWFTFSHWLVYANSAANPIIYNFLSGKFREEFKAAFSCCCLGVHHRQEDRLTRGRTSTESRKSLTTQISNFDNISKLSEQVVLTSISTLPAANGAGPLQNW

[2] = target: T2, Orexin/Hypocretin receptor type 1 (Homo sapiens, UniProt O43613); assay: Antagonist activity at OX1R (unknown origin)
T2 sequence (O43613 whole entry): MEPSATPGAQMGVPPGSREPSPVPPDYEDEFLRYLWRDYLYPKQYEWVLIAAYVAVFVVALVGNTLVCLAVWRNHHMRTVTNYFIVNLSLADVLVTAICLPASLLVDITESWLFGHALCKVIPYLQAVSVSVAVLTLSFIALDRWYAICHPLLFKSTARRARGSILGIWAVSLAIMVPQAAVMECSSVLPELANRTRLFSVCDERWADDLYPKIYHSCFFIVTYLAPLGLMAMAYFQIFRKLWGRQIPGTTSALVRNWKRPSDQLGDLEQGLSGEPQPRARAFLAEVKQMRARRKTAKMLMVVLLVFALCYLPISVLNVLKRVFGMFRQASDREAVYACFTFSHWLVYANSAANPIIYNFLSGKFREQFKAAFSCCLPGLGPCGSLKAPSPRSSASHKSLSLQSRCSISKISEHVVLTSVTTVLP

[3] = test system: Homo sapiens; assay: Effect on sleep parameter in insomnia patient assessed as sleep efficiency at 10 mg, po administered two consecutive nights 90 mins prior to sleep by polysomnography; type: functional
[4] = test system: Homo sapiens; assay: Effect on sleep parameter in insomnia patient assessed as latency to persistent sleep time at 10 mg, po administered two consecutive nights 90 mins prior to sleep by polysomnography; type: functional
[5] = test system: Homo sapiens; assay: Effect on sleep parameter in insomnia patient assessed as wake after sleep onset time at 30 mg, po administered two consecutive nights 90 mins prior to sleep by polysomnography; type: functional
[6] = Half life in human plasma; type: ADME, organism-based
[7] = test system: Homo sapiens; assay: Effect on sleep parameter in insomnia patient assessed as latency to persistent sleep time at 30 mg, po administered two consecutive nights 90 mins prior to sleep by polysomnography; type: functional
[8] = test system: Homo sapiens; assay: Effect on sleep parameter in insomnia patient assessed as latency to persistent sleep time at 60 mg, po administered two consecutive nights 90 mins prior to sleep by polysomnography; type: functional
[9] = test system: Homo sapiens; assay: Effect on sleep parameter in insomnia patient assessed as sleep efficiency at 60 mg, po administered two consecutive nights 90 mins prior to sleep by polysomnography; type: functional
[10] = Apparent half life of the compound in human; type: ADME, organism-based; conditions: in vivo, read-out: t1/2(app) (converted)
[11] = test system: Plasma; assay: Drug metabolism in human plasma assessed as 2-(((S)-1-(5-(4-fluorophenyl)-2-methylthiazole-4-carbonyl)piperidin-2-yl)methyl)-3,5-dihydroxy-3,4-dihydroisoquinolin-1(2H)-one formation at 30 mg, po by LSC analysis; type: ADME, organism-based; conditions: in vivo
Outline: (§1)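 Eight healthy subjects received a single 30 mg oral dose of radiolabeled compound. Plasma extracts were profiled for metabolites, each expressed as a percentage of the radioactive dose.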

[12] = test system: Homo sapiens; assay: Effect on sleep parameter in insomnia patient assessed as wake after sleep onset time at 60 mg, po administered two consecutive nights 90 mins prior to sleep by polysomnography; type: functional
[13] = test system: Homo sapiens; assay: Effect on sleep parameter in insomnia patient assessed as sleep efficiency at 30 mg, po administered two consecutive nights 90 mins prior to sleep by polysomnography; type: functional
[14] = test system: Homo sapiens; assay: Effect on sleep parameter in insomnia patient assessed as total sleep time at 30 mg, po administered two consecutive nights 90 mins prior to sleep by polysomnography; type: functional
[15] = test system: Homo sapiens; assay: Effect on sleep parameter in insomnia patient assessed as wake after sleep onset time at 10 mg, po administered two consecutive nights 90 mins prior to sleep by polysomnography; type: functional
[16] = test system: Plasma; assay: Drug metabolism in human plasma assessed as (S)-2-(2-((1-(5-(4-fluorophenyl)-2-methylthiazole-4-carbonyl)piperidin-2-yl)methylcarbamoyl)-6-hydroxyphenyl)acetic acid formation at 30 mg, po by LSC analysis; type: ADME, organism-based; conditions: in vivo
Outline: as §1

[17] = test system: Homo sapiens; assay: Effect on sleep parameter in insomnia patient assessed as total sleep time at 60 mg, po administered two consecutive nights 90 mins prior to sleep by polysomnography; type: functional
[18] = test system: Homo sapiens; assay: Effect on sleep parameter in insomnia patient assessed as total sleep time at 10 mg, po administered two consecutive nights 90 mins prior to sleep by polysomnography; type: functional
[19] = test system: Canis familiaris; assay: Effect on sleep parameter in po dosed dog by EEG analysis; type: functional, Canis lupus familiaris
[20] = target: T2, Orexin/Hypocretin receptor type 1; assay: Antagonist activity at human OX1R expressed in CHO cell membranes assessed as inhibition of orexin-A-induced intracellular calcium release after 120 mins; type: functional, cell-based
[21] = Half life in iv dosed dog; type: ADME, organism-based, Canis lupus familiaris; conditions: in vivo
[22] = test system: Rattus norvegicus; assay: Effect on sleep parameter in po dosed rat by EEG analysis; type: functional
[23] = Plasma protein binding in rat; type: ADME, cell-free; conditions: read-out: PPB (converted)
[24] = Clearance in iv dosed rat; type: ADME, organism-based; conditions: in vivo
[25] = Ratio of drug level in CSF to plasma in rat; type: ADME, cell-free
[26] = target: T3, Orexin receptor type 2 (Homo sapiens, UniProt O43614); assay: Antagonist activity at human OX2R expressed in CHO cell membranes assessed as inhibition of orexin-A-induced intracellular calcium release after 120 mins; type: functional, cell-based
T3 sequence (O43614 whole entry): T1 sequence (whole entry)

[27] = Ratio of drug level in brain to plasma in rat; type: ADME, cell-free; conditions: read-out: BPR
[28] = Plasma protein binding in dog; type: ADME, cell-free, Canis lupus familiaris; conditions: read-out: PPB (converted)
[29] = Plasma protein binding in human; type: ADME, cell-free; conditions: read-out: PPB (converted)
[30] = Oral bioavailability in rat; type: ADME, organism-based; conditions: in vivo
[31] = Half life in iv dosed rat; type: ADME, organism-based; conditions: in vivo
[32] = Clearance in iv dosed dog; type: ADME, organism-based, Canis lupus familiaris; conditions: in vivo
[33] = target: T2, Orexin/Hypocretin receptor type 1; assay: Binding affinity to OX1R (unknown origin)
[34] = Oral bioavailability in dog; type: ADME, organism-based, Canis lupus familiaris; conditions: in vivo
[35] = species on record: Rattus norvegicus; assay: Receptor occupancy at OX2R in rat brain assessed as drug level in plasma; type: functional

CC1(C)OC[C@H](NC(=O)Nc2ccc(Br)cc2Br)[C@H](c2ccccc2)O1
pKb [1]: 8.3

COc1cccc(OC)c1C(=O)N1CCCN(c2nc3ccc(Cl)cc3s2)CC1
IC50 [2]: 630 nM

Cc1nc(C(=O)N2CCCC[C@H]2CNC(=O)c2cccc3occc23)c(-c2ccc(F)cc2)s1 (stereo in doubt; form 1) [SB-649868]
Activity [3]: 4.7%
Time [4]: -26.1 min
Time [5]: -18.4 min
half-life [6]: 4 h
Time [7]: -33 min
Time [8]: -43.7 min
Activity [9]: 14.6%
half-life [10]: 5 h
Drug metabolism [11]: 2 %ID
Time [12]: -29 min
Activity [13]: 10.4%
Time [14]: 49.7 min
Time [15]: 3.2 min
Drug metabolism [16]: 11 %ID
Time [17]: 69.8 min
Time [18]: 22.4 min

Cc1ccc(-c2ncccn2)c(C(=O)N2C[C@H](COc3ccc(F)cn3)CC[C@H]2C)c1 [FILOREXANT]
Activity [19]: 0.25 mg/kg
IC50 [20]: 11 nM
half-life [21]: 2.3 h
Activity [22]: 3 mg/kg
fraction unbound [23]: 0.05
clearance [24]: 67 mL/min/kg
Kp [25]: 0.04
IC50 [26]: 11 nM
Kp [27]: 1.1
fraction unbound [28]: 0.06
fraction unbound [29]: 0.025
bioavailability [30]: 25%
half-life [31]: 0.5 h
clearance [32]: 5.8 mL/min/kg
Ki [33]: 2.2 nM
bioavailability [34]: 26%
Occ90 [35]: 142 nM
